This is an account of results in ChEMBL document CHEMBL1629545, “A morpholino oligomer targeting highly conserved internal ribosome entry site sequence is able to inhibit multiple species of picornavirus” (Antimicrob Agents Chemother, 2008).

Data set [1] concerns HeLa. The data set can be described thus: Cytotoxicity against human HeLa cells 10 uM after 24 hrs by MTS assay. The format is cell-based. The method in brief:
(§1)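 HeLa cells at ~80% confluence, uninfected, exposed to 1–100 μM PPMO or water (mock) in serum-free DMEM-F-12 (1:1) for 24 h. MTS reagent was added for 4 h and absorbance read at 492 nm. Viability was expressed as percent of water-treated cells (set to 100%), averaged over 12 wells.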
(Tetrazolium dyes change colour on reduction, which living cells bring about.)

Data set [2] concerns HeLa. The data set can be described thus: Cytotoxicity against human HeLa cells at 10 uM by MTS assay. The format is cell-based. The method in brief:
as §1

In data set [3] the test system is Poliovirus 1. The data set can be described thus: Antiviral activity against Human poliovirus type 1 infected in Human HeLa cell assessed as inhibition of translation at 10 ug/ml by luciferase reporter gene assay. Type of data set: functional, organism-based. The method in brief: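 In-cell translation control: HeLa cells electroporated with 20 μg PV1-Luc replicon RNA were placed in medium with 10 μg/ml puromycin at 37°C in 5% CO2. Luciferase in lysates was read by luminometer at hourly time points after transfection. Two experiments were averaged.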
In general terms: A reporter such as luciferase makes a cellular process visible.

In data set [4] the test system is Vero. The data set is described as follows: Cytotoxicity against African green monkey Vero cells at 10 uM after 24 hrs by MTS assay. The format is cell-based. The conditions noted are these: chlorocebus sabaeus.
In data set [5] the test system is SK-N-MC. The data set can be described thus: Cytotoxicity against human SK-N-MC cell at 10 uM after 24 hrs by MTS assay. The format is cell-based.

Calls of active or inactive are those of the source. The rule behind the calls is not given here.

With `Cc1cn([C@H]2CN(P(=O)(OC[C@@H]3CN(P(=O)(OC[C@@H]4CN(P(=O)(OC[C@@H]5CN(P(=O)(OC[C@@H]6CN(P(=O)(OC[C@@H]7CN(P(=O)(OC[C@@H]8CN(P(=O)(OC[C@@H]9CN(P(=O)(OC[C@@H]%10CN(P(=O)(OC[C@@H]%11CN(P(=O)(OC[C@@H]%12CN(P(=O)(OC[C@@H]%13CN(P(=O)(OC[C@@H]%14CN(P(=O)(OC[C@@H]%15CN(P(=O)(OC[C@@H]%16CN(P(=O)(OC[C@@H]%17CN(P(=O)(OC[C@@H]%18CN(P(=O)(OC[C@@H]%19CN(P(=O)(OC[C@@H]%20CN(P(=O)(OC[C@@H]%21CN(P(=O)(OC[C@@H]%22CNC[C@H](n%23cnc%24c(N)ncnc%24%23)O%22)N(C)C)C[C@H](n%22cc(C)c(=O)[nH]c%22=O)O%21)N(C)C)C[C@H](n%21ccc(N)nc%21=O)O%20)N(C)C)C[C@H](n%20cnc%21c(N)ncnc%21%20)O%19)N(C)C)C[C@H](n%19cc(C)c(=O)[nH]c%19=O)O%18)N(C)C)C[C@H](n%18cc(C)c(=O)[nH]c%18=O)O%17)N(C)C)C[C@H](n%17cnc%18c(=O)[nH]c(N)nc%18%17)O%16)N(C)C)C[C@H](n%16cnc%17c(=O)[nH]c(N)nc%17%16)O%15)N(C)C)C[C@H](n%15cnc%16c(=O)[nH]c(N)nc%16%15)O%14)N(C)C)C[C@H](n%14cnc%15c(N)ncnc%15%14)O%13)N(C)C)C[C@H](n%13cc(C)c(=O)[nH]c%13=O)O%12)N(C)C)C[C@H](n%12cnc%13c(=O)[nH]c(N)nc%13%12)O%11)N(C)C)C[C@H](n%11cnc%12c(=O)[nH]c(N)nc%12%11)O%10)N(C)C)C[C@H](n%10cnc%11c(N)ncnc%11%10)O9)N(C)C)C[C@H](n9cnc%10c(=O)[nH]c(N)nc%109)O8)N(C)C)C[C@H](n8cc(C)c(=O)[nH]c8=O)O7)N(C)C)C[C@H](n7ccc(N)nc7=O)O6)N(C)C)C[C@H](n6cnc7c(N)ncnc76)O5)N(C)C)C[C@H](n5cnc6c(=O)[nH]c(N)nc65)O4)N(C)C)C[C@H](n4ccc(N)nc4=O)O3)N(C)C)C[C@@H](COP(=O)(N(C)C)N3CCN(C(=O)CCNC(=O)CCCCCNC(=O)[C@H](CCCNC(=N)N)NC(=O)CCCCCNC(=O)[C@H](CCCNC(=N)N)NC(=O)[C@H](CCCNC(=N)N)NC(=O)CCCCCNC(=O)[C@H](CCCNC(=N)N)NC(=O)[C@H](CCCNC(=N)N)NC(=O)CCCCCNC(=O)[C@H](CCCNC(=N)N)NC(=O)[C@H](CCCNC(=N)N)NC(=O)CCCCCNC(=O)[C@@H](N)CCCNC(=N)N)CC3)O2)c(=O)[nH]c1=O` (stereo partly specified), the Activity entry in data set [1] was “Toxic”; in data set [2] it was “Non-toxic”; in data set [4] it was “Non-toxic”; in data set [5], “Non-toxic”. The result in data set [3] was inactive.

On to `Cc1cn([C@H]2CN(P(=O)(OC[C@@H]3CN(P(=O)(OC[C@@H]4CN(P(=O)(OC[C@@H]5CN(P(=O)(OC[C@@H]6CN(P(=O)(OC[C@@H]7CN(P(=O)(OC[C@@H]8CN(P(=O)(OC[C@@H]9CN(P(=O)(OC[C@@H]%10CN(P(=O)(OC[C@@H]%11CN(P(=O)(OC[C@@H]%12CNC[C@H](n%13cnc%14c(N)ncnc%14%13)O%12)N(C)C)C[C@H](n%12cnc%13c(N)ncnc%13%12)O%11)N(C)C)C[C@H](n%11cnc%12c(N)ncnc%12%11)O%10)N(C)C)C[C@H](n%10cc(C)c(=O)[nH]c%10=O)O9)N(C)C)C[C@H](n9cc(C)c(=O)[nH]c9=O)O8)N(C)C)C[C@H](n8cnc9c(N)ncnc98)O7)N(C)C)C[C@H](n7cnc8c(N)ncnc87)O6)N(C)C)C[C@H](n6cnc7c(=O)[nH]c(N)nc76)O5)N(C)C)C[C@H](n5ccc(N)nc5=O)O4)N(C)C)C[C@H](n4ccc(N)nc4=O)O3)N(C)C)C[C@@H](COP(=O)(N(C)C)N3C[C@@H](COP(=O)(N(C)C)N4C[C@@H](COP(=O)(N(C)C)N5C[C@@H](COP(=O)(N(C)C)N6C[C@@H](COP(=O)(N(C)C)N7C[C@@H](COP(=O)(N(C)C)N8C[C@@H](COP(=O)(N(C)C)N9C[C@@H](COP(=O)(N(C)C)N%10C[C@@H](COP(=O)(N(C)C)N%11CCN(C(=O)CCNC(=O)CCCCCNC(=O)[C@H](CCCNC(=N)N)NC(=O)CCCCCNC(=O)[C@H](CCCNC(=N)N)NC(=O)[C@H](CCCNC(=N)N)NC(=O)CCCCCNC(=O)[C@H](CCCNC(=N)N)NC(=O)[C@H](CCCNC(=N)N)NC(=O)CCCCCNC(=O)[C@H](CCCNC(=N)N)NC(=O)[C@H](CCCNC(=N)N)NC(=O)CCCCCNC(=O)[C@@H](N)CCCNC(=N)N)CC%11)O[C@@H](n%11cc(C)c(=O)[nH]c%11=O)C%10)O[C@@H](n%10cc(C)c(=O)[nH]c%10=O)C9)O[C@@H](n9cc(C)c(=O)[nH]c9=O)C8)O[C@@H](n8cc(C)c(=O)[nH]c8=O)C7)O[C@@H](n7cc(C)c(=O)[nH]c7=O)C6)O[C@@H](n6cc(C)c(=O)[nH]c6=O)C5)O[C@@H](n5cc(C)c(=O)[nH]c5=O)C4)O[C@@H](n4ccc(N)nc4=O)C3)O2)c(=O)[nH]c1=O` (stereo partly specified), for which the Activity entry is recorded as “Toxic” in data set [1], “Non-toxic” in data set [2], “Non-toxic” in data set [4] and “Non-toxic” in data set [5]. In addition, the outcome in data set [3] was inactive.

On to `Cc1cn([C@H]2CN(P(=O)(OC[C@@H]3CN(P(=O)(OC[C@@H]4CN(P(=O)(OC[C@@H]5CN(P(=O)(OC[C@@H]6CNC[C@H](n7cnc8c(N)ncnc87)O6)N(C)C)C[C@H](n6cnc7c(N)ncnc76)O5)N(C)C)C[C@H](n5cc(C)c(=O)[nH]c5=O)O4)N(C)C)C[C@H](n4cc(C)c(=O)[nH]c4=O)O3)N(C)C)C[C@@H](COP(=O)(N(C)C)N3C[C@@H](COP(=O)(N(C)C)N4C[C@@H](COP(=O)(N(C)C)N5C[C@@H](COP(=O)(N(C)C)N6C[C@@H](COP(=O)(N(C)C)N7C[C@@H](COP(=O)(N(C)C)N8C[C@@H](COP(=O)(N(C)C)N9C[C@@H](COP(=O)(N(C)C)N%10C[C@@H](COP(=O)(N(C)C)N%11C[C@@H](COP(=O)(N(C)C)N%12C[C@@H](COP(=O)(N(C)C)N%13C[C@@H](COP(=O)(N(C)C)N%14C[C@@H](COP(=O)(N(C)C)N%15C[C@@H](COP(=O)(N(C)C)N%16C[C@@H](COP(=O)(N(C)C)N%17C[C@@H](COP(=O)(N(C)C)N%18C[C@@H](COP(=O)(N(C)C)N%19C[C@@H](COP(=O)(N(C)C)N%20C[C@@H](COP(=O)(N(C)C)N%21C[C@@H](COP(=O)(N(C)C)N%22CCN(C(=O)CCNC(=O)CCCCCNC(=O)[C@H](CCCNC(=N)N)NC(=O)CCCCCNC(=O)[C@H](CCCNC(=N)N)NC(=O)[C@H](CCCNC(=N)N)NC(=O)CCCCCNC(=O)[C@H](CCCNC(=N)N)NC(=O)[C@H](CCCNC(=N)N)NC(=O)CCCCCNC(=O)[C@H](CCCNC(=N)N)NC(=O)[C@H](CCCNC(=N)N)NC(=O)CCCCCNC(=O)[C@@H](N)CCCNC(=N)N)CC%22)O[C@@H](n%22cnc%23c(=O)[nH]c(N)nc%23%22)C%21)O[C@@H](n%21cnc%22c(=O)[nH]c(N)nc%22%21)C%20)O[C@@H](n%20cc(C)c(=O)[nH]c%20=O)C%19)O[C@@H](n%19cnc%20c(N)ncnc%20%19)C%18)O[C@@H](n%18ccc(N)nc%18=O)C%17)O[C@@H](n%17cnc%18c(N)ncnc%18%17)C%16)O[C@@H](n%16cnc%17c(N)ncnc%17%16)C%15)O[C@@H](n%15ccc(N)nc%15=O)C%14)O[C@@H](n%14ccc(N)nc%14=O)C%13)O[C@@H](n%13ccc(N)nc%13=O)C%12)O[C@@H](n%12ccc(N)nc%12=O)C%11)O[C@@H](n%11cc(C)c(=O)[nH]c%11=O)C%10)O[C@@H](n%10cnc%11c(=O)[nH]c(N)nc%11%10)C9)O[C@@H](n9cc(C)c(=O)[nH]c9=O)C8)O[C@@H](n8cnc9c(=O)[nH]c(N)nc98)C7)O[C@@H](n7ccc(N)nc7=O)C6)O[C@@H](n6cc(C)c(=O)[nH]c6=O)C5)O[C@@H](n5cnc6c(=O)[nH]c(N)nc65)C4)O[C@@H](n4cc(C)c(=O)[nH]c4=O)C3)O2)c(=O)[nH]c1=O` (stereo partly specified), for which the Activity entry in data set [1] is given as “Toxic”; in data set [2], “Non-toxic”; in data set [4], “Non-toxic”; in data set [5] it was “Non-toxic”. In addition, the result in data set [3] was inactive.

As for `COc1ccc(C[C@H](N)C(=O)N[C@H]2[C@@H](O)[C@H](n3cnc4c(N(C)C)ncnc43)O[C@@H]2CO)cc1`, the result in data set [3] was Active.
